# Experimental data from different studies.
# Lines come from different studies, so protocols differ.
# Target: Serine/threonine-protein kinase RIO1 (RIOK1, Homo sapiens, UniProt Q9BRS2)
# Concentration: 1 µM
# One construct used (Q9BRS2 1-568): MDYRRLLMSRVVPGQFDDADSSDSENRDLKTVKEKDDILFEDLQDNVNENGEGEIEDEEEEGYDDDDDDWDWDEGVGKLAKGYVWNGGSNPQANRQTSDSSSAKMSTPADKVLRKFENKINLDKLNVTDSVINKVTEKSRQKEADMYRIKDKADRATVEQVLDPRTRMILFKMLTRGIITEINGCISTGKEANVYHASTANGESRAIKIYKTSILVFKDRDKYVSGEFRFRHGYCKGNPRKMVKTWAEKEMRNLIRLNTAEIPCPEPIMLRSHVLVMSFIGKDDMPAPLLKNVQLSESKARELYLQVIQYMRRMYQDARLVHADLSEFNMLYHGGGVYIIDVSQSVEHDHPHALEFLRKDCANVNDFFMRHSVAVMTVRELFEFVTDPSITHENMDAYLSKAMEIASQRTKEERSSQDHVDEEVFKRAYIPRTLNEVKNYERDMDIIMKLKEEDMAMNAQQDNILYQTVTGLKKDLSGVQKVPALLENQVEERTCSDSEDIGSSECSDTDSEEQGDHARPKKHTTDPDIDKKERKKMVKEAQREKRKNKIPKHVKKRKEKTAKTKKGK
Compound,test,remaining binding [%]
O=S(=O)(NC1CCC(c2cc(F)ccc2F)(S(=O)(=O)c2ccc(Cl)cc2)CC1)C(F)(F)F (stereo not shown),"cell-free assay, competition with immobilised ligand",98
Nc1ncc2c(n1)-c1c([nH]c3ccc(C#CC4CC4)cc13)CCCC2,"binding, competition with immobilised ligand",80
Cc1cnc(Nc2ccc(C(=O)N3CCC(N4CCCC4)CC3)cc2)nc1-c1cc2ccccc2s1,"binding, competition with immobilised ligand",0
CN(CCCC(F)(F)F)c1nccc(-c2cnn3ncccc23)n1,binding,100
O=C(NCCCN1CCOCC1)c1ccc(Nc2nccc(-c3cc4ccccc4s3)n2)cc1,"binding, competition with immobilised ligand",0.1
CCN1CCN(Cc2ccc(C(=O)Nc3ccc(C)c(Oc4ccc5c(c4)CC(=O)N5)c3)cc2C(F)(F)F)CC1,"binding, competition with immobilised ligand",90
CN(C)C(=O)Cn1cc(-c2nc(C3(c4ccc(-c5cnc(N)nc5)cc4)CC3)no2)cn1,"cell-free assay, competition with immobilised ligand",100
COc1cnc(Nc2cccc(S(N)(=O)=O)c2)nc1N1CCN(c2ccccc2)CC1,"binding, competition with immobilised ligand",73
CN(c1nccc(-c2cnn3ncccc23)n1)C1CC1,binding,100
COc1cnc(Nc2cccc(S(N)(=O)=O)c2)nc1N1CCN(c2ccccc2)C(=O)C1,"binding, competition with immobilised ligand",49
O=C(Nc1c[nH]nc1C(=O)NC1CCNCC1)c1cc(F)cc(F)c1,"binding, competition with immobilised ligand",68
CCC(=N\O)/C(C)=C/c1ccc(F)cc1,"cell-free assay, competition with immobilised ligand",80
C[C@@H]1CCN(c2nccc(-c3cnn4ncccc34)n2)C1,binding,75
O=C(c1ccc(Nc2ncc(Cl)c(-c3ccc(Cl)s3)n2)cc1)N1CCC(N2CCCC2)CC1,"binding, competition with immobilised ligand",0
CNCc1ccccc1-c1csc([C@H](C)Nc2nc(C)nc3cc(OC)c(OC)cc23)c1,"cell-free assay, competition with immobilised ligand",96
CC1CCCN1c1nccc(-c2cnn3ncccc23)n1 (stereo not shown),binding,100
O=C(NCc1ncc(C(F)(F)F)cc1Cl)c1ccc2c(c1)C1(CCS(=O)(=O)CC1)[C@@H](C1CC1)N2S(=O)(=O)c1ccc(F)cc1,"cell-free assay, competition with immobilised ligand",78
CN(C)c1nccc(-c2cnc3ncccn23)n1,binding,100
COc1ccc2cc(OCC3(C(=O)O)CN(C(=O)c4ccc(F)cc4)C3)ccc2c1,"cell-free assay, competition with immobilised ligand",100
N[C@@H]1CCN(c2nccc(-c3cnn4ncccc34)n2)C1,binding,96
CCCOc1ccc([C@@H]2[C@@H](C(=O)O)[C@H](c3ccc4c(c3)OCO4)CN2CC(=O)Nc2c(CC)cccc2CC)cc1,"cell-free assay, competition with immobilised ligand",100
C=CC(=O)N1CCC(C(=O)NCC(=O)N2CCN(c3nc(-c4cnc(N)nc4C(F)F)nc(N4CCOCC4)n3)CC2)CC1,"binding, competition with immobilised ligand",98
